ChEMBL document CHEMBL1151481, “Cytotoxic polyprenylated xanthones from the resin of Garcinia hanburyi” (J Nat Prod, 2009)

Each compound was assayed on HeLa (assay: Cytotoxicity against human HeLa cells after […] by MTT assay). Conditions: Homo sapiens, HeLa.
Assay type: functional, cell-based
How it was run: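 MTT read-out on HeLa cells, with an adriamycin positive control. Each determination was run in triplicate and reported as mean ± SEM. The 50% inhibitory concentration was obtained by interpolating concentration–inhibition curves.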

| SMILES | IC50 [nM] |
| --- | --- |
| CC(C)=CCc1c2c(c(O)c3c1OC(C)(C)C1CCC(C)=CC31)C(=O)C1=C[C@@H]3C[C@H]4C(C)(C)O[C@@](C/C=C(/C)C(=O)O)(C3=O)[C@@]14O2 (stereo partly specified) [GAMBOGEFIC ACID] | 560 |
| CC(C)=CCc1c2c(c(O)c3c1O[C@]14C(=C[C@@H]5C[C@H]1C(C)(C)O[C@@]4(C/C=C(/C)C(=O)O)C5=O)C3=O)C=CC(C)(CC/C=C/C(C)(C)O)O2 (stereo partly specified) [OXYGAMBOGIC ACID] | 1910 |
| CC(C)=CCC/C(C)=C/COc1cc(O)c2c(c1CC=C(C)C)O[C@]13C(=C[C@@H]4C[C@H]1C(C)(C)O[C@@]3(CC=C(C)C)C4=O)C2=O | 4090 |
| CO[C@]12C=C3C(=O)c4c(O)c5c(c(CC=C(C)C)c4O[C@@]34[C@@H](C1)C(C)(C)O[C@@]4(C/C=C(/C)C(=O)O)C2=O)O[C@](C)(CCC=C(C)C)C=C5 | 930 |
| CC(C)=CCc1c2c(c(O)c3c1O[C@]14C(C3=O)[C@@H](O)[C@@H]3C[C@H]1C(C)(C)O[C@@]4(C/C=C(/C)C(=O)O)C3=O)C=CC(C)(C)O2 (stereo partly specified) | 1710 |
| COC(=O)/C(C)=C\C[C@@]12OC(C)(C)[C@@H]3C[C@@H](CC4C(=O)c5c(O)c6c(c(CC=C(C)C)c5O[C@]431)OC(C)(C)C=C6)C2=O (stereo partly specified) | 111000 |
| CC(C)=CCCC1(C)C=Cc2c(O)c3c(c(CC=C(C)C)c2O1)O[C@]12C(C3=O)C(O)[C@@H]3C[C@H]1C(C)(C)O[C@@]2(C/C=C(/C)C(=O)O)C3=O (stereo in doubt; 13) | 640 |
| CO[C@]12C=C3C(=O)c4c(O)c5c(c(CC=C(C)C)c4O[C@@]34[C@@H](C1)C(C)(C)O[C@@]4(C/C=C(/C)C(=O)O)C2=O)O[C@@](C)(CCC=C(C)C)C=C5 | 850 |
| COc1cccc2c1C(=O)c1c(O)c3c(c(O)c1C2=O)C[C@@](O)(C(=O)CO)C[C@@H]3O[C@H]1C[C@H](N)[C@H](O)[C@H](C)O1 [DOXORUBICIN] | 410 |
| CC(C)=CCC[C@]1(C)C=Cc2c(O)c3c(c(CC=C(C)C)c2O1)O[C@]12C(=C[C@@H]4C[C@H]1C(C)(C)O[C@@]2(C/C=C(/C)C(=O)O)C4=O)C3=O [GAMBOGIC ACID] | 700 |
| CC(C)=CCC/C(C)=C/Cc1c(O)c2c(c3c1O[C@@H](C(C)(C)O)C3)O[C@]13C(=C[C@@H]4C[C@H]1C(C)(C)O[C@@]3(C/C=C(/C)C(=O)O)C4=O)C2=O [GAMBOGENIFIC ACID] | 1790 |
| CC(C)=CCC/C(C)=C/Cc1c(O)c(CC=C(C)C)c2c(c1O)C(=O)C1C=CCC3C(C)(C)OC4(CC=C(C)C(=O)O4)C13O2 (stereo unspecified) | 8680 |
| C=C(C)C1CCC2(C)CC1c1c(O)c3c(c(CC=C(C)C)c1O2)O[C@]12C(=C[C@]4(OC)C[C@H]1C(C)(C)O[C@@]2(C/C=C(/C)C(=O)O)C4=O)C3=O (stereo partly specified) | 910 |
| CO[C@]12C=C3C(=O)c4c(O)c5c(c(CC=C(C)C)c4O[C@@]34[C@@H](C1)C(C)(C)O[C@@]4(C/C=C(/C)CO)C2=O)OC(C)(C)C=C5 | 1210 |
| CC(C)=CCC/C(C)=C/Cc1c(O)c(CC=C(C)C)c2c(c1O)C(=O)C1C(O)[C@@H]3C[C@H]4C(C)(C)O[C@@](C/C=C(/C)C(=O)O)(C3=O)[C@@]14O2 (stereo partly specified) | 5080 |

Same assay, conditions: hela

| SMILES | IC50 [nM] |
| --- | --- |
| CC(C)=CCCC1(C)C=Cc2c(O)c3c(c(CC=C(C)C)c2O1)O[C@]12C(C3=O)C(O)[C@@H]3C[C@H]1C(C)(C)O[C@@]2(C/C=C(/C)C(=O)O)C3=O (stereo in doubt; 14) | 630 |
